Test results: ChEMBL document CHEMBL3877270, “Biological and structural studies of phosphonium 'masked thiolate' compounds” (Eur J Med Chem, 2017); call rule not given here

How the values were obtained:
[1] = Cytotoxicity against human PC3 cells measured at 72 hrs post dose by Celltiter-Glo luminescent cell viability assay; format: functional, cell-based; conditions: PC-3, 72 h
Method in brief: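 PC3 cells (ATCC; DMEM GlutaMAX high glucose, 10% heat-inactivated FBS, pen/strep, 37 °C, 5% CO2) seeded 10,000/well, adhered overnight, then exposed 0–1000 µM for 24, 48, 72 h. Viability by CellTiter-Glo ATP luminescence after 30 min room-temperature equilibration. Vehicle controls at 0.1–0.001% DMSO. Quadruplicate wells, 3 independent experiments (n = 12). Normalised to control; IC50 from curve fit.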

[2] = Drug uptake in human PC3 cells measured after 90 mins by MALDI-TOF-MS analysis; format: ADME, cell-based; conditions: pc-3, 1.5 h
Method in brief: (§1)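 Trypsinised PC3 cells washed in PBS, resuspended in low-K+ HEPES buffer pH 7.4, 0.5×10^6 cells incubated with compound at 5 µM final, 37 °C, 0–120 min. Cells washed in cold PBS, lysed in cold water, lysate spiked with tetraphenylphosphonium bromide internal standard, α-CHCA matrix, positive-ion MALDI-TOF-MS. Amount from calibration curve built in PC3 lysate; triplicate analyses, three independent experiments.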

[3] = Aqueous solubility of the compound; format: physicochemical; conditions: buffer
[4] = Drug uptake in human PC3 cells measured after 10 mins by MALDI-TOF-MS analysis; format: ADME, cell-based; conditions: pc-3, 10 min; method in brief: as §1
[5] = Drug uptake in human PC3 cells measured after 30 mins by MALDI-TOF-MS analysis; format: ADME, cell-based; conditions: pc-3, 0.5 h; method in brief: as §1
[6] = Drug uptake in rat C6 cells at 10 uM measured after 10 to 90 mins by MALDI-TOF-MS analysis relative to tetraphenylphosphonium cation; format: ADME, cell-based; conditions: c6, 10 µM

Row | SMILES | solubility [3] | IC50 [1] | other results
1 | Cc1ccc(-c2nc([P+](c3ccccc3)(c3ccccc3)c3ccccc3)c[se]2)cc1 |  | 0.4 µM | 
2 | C/C(N)=C/[P+](c1ccccc1)(c1ccccc1)c1ccccc1 |  | 8 µM | 
3 | Fc1ccc([P+](c2ccccc2)(c2ccccc2)c2ccccc2)cc1 [BFPET] |  |  | Drug uptake [6]: 80%

More lines, main results first:

Row | solubility [3] | SMILES | IC50 [1] | other results
4 | Soluble | CC(=O)SCCC[P+](c1ccc(F)cc1)(c1ccc(F)cc1)c1ccc(F)cc1.[Br-] | 252 µM | Drug uptake [2]: Active
5 | Soluble | CC(=O)SCCC[P+](c1ccccc1)(c1ccccc1)c1ccccc1.[Br-] | 67 µM | Drug uptake [4]: Active; Drug uptake [5]: Active
